From ChEMBL document CHEMBL2331355, “Synthesis, structure activity relationship and mode of action of 3-substitutedphenyl-1-(2,2,8,8-tetramethyl-3,4,9,10-tetrahydro-2H,8H-pyrano[2,3-f]chromen-6-yl)-propenones as novel anticancer agents in human leukaemia HL-60 cells” (Eur J Med Chem, 2013)
Calls of active or inactive are those of the source. The calls are words filed in the database; no cut-off is given here.

Assays:
[1] = system: Caco-2; experiment: Growth inhibition of human Caco2 cells at 30 uM after 48 hrs by MTT assay; assay type: functional, cell-based
Summary of the method: (§1)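 Single-concentration MTT screen at 50 µM over 48 h in 96-well plates. Compounds giving >50% inhibition were rescreened at 30 µM. OD read at 570 nm, reference 620 nm. Result expressed as % growth inhibition versus untreated control. Mitomycin C, adriamycin or 5-fluorouracil used as positive controls. Mean ± SD of three independent experiments.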

[2] = system: HL-60; experiment: Cell cycle arrest in human HL60 cells assessed as accumulation of G0/G1 phase cells at 10 uM after 24 hrs by PI staining-based flow cytometric analysis (reference value: 48%); assay type: functional
[3] = system: PC-3; experiment: Growth inhibition of human PC3 cells at 30 uM after 48 hrs by MTT assay; assay type: functional, cell-based; summary of the method: as §1
[4] = system: Caco-2; experiment: Cytotoxicity against human Caco2 cells after 48 hrs by MTT assay; assay type: functional, cell-based; settings: Caco-2, 48 h
Summary of the method: (§2)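 MTT assay in 96-well plates, 48 h exposure across 1–100 µM. OD read at 570 nm against a 620 nm reference. Untreated control OD taken as 100% viability. IC50 derived from the concentration–response curves. Mean ± SD, n = 8 wells, from three independent experiments.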

[5] = system: HL-60; experiment: Cell cycle arrest in human HL60 cells assessed as decrease in G2/M phase cells after 24 hrs by PI staining-based flow cytometric analysis; assay type: functional
[6] = system: MIA PaCa-2; experiment: Growth inhibition of human MIAPaCa2 cells at 30 uM after 48 hrs by MTT assay; assay type: functional, cell-based; summary of the method: as §1
[7] = system: HL-60; experiment: Cell cycle arrest in human HL60 cells assessed as accumulation of G0/G1 phase cells at 5 uM after 24 hrs by PI staining-based flow cytometric analysis (reference value: 48%); assay type: functional
[8] = system: MIA PaCa-2; experiment: Growth inhibition of human MIAPaCa2 cells at 50 uM after 48 hrs by MTT assay; assay type: functional; settings: MIA PaCa-2, 48 h, read-out: GI; summary of the method: as §1
[9] = system: HL-60; experiment: Cell cycle arrest in human HL60 cells assessed as accumulation of G0/G1 phase cells at 20 uM after 24 hrs by PI staining-based flow cytometric analysis (reference value: 48%); assay type: functional
[10] = system: HL-60; experiment: Cell cycle arrest in human HL60 cells assessed as accumulation of G0/G1 phase cells after 24 hrs by PI staining-based flow cytometric analysis; assay type: functional
[11] = system: HL-60; experiment: Induction of mitochondrial membrane potential loss in human HL60 cells at 15 uM after 24 hrs by rhodamine-123 staining method (reference value: 7%); assay type: functional
Summary of the method: (§3)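 HL-60 cells (1 × 10⁶/2 ml/well) treated 24 h at 15 or 20 µM, then incubated with rhodamine-123 (200 nM) for 40 min. Loss of dye uptake measured by flow cytometry. Camptothecin (4 µM, 6 h) as positive control. Representative of three experiments.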

[12] = system: ASPC1; experiment: Growth inhibition of human AsPC1 cells at 50 uM after 48 hrs by MTT assay; assay type: functional; settings: ASPC1, 48 h, read-out: GI; summary of the method: as §1
[13] = system: HL-60; experiment: Induction of apoptosis in human HL60 cells assessed as nuclear blebbing after 24 hrs by Hoechst 33258 staining; assay type: functional, cell-based
Summary of the method: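 HL-60 cells (1 × 10⁶/2 ml) treated 24 h at 15 and 20 µM, pelleted at 300 g and washed. Stained with Hoechst 33258, then examined under an inverted fluorescence microscope (10×, UV excitation) for nuclear condensation, blebbing and apoptotic bodies.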

[14] = system: MDA-MB-435; experiment: Growth inhibition of human MDA-MB-435 cells at 50 uM after 48 hrs by MTT assay; assay type: functional; settings: MDA-MB-435, 48 h, read-out: GI; summary of the method: as §1
[15] = system: HL-60; experiment: Cell cycle arrest in human HL60 cells assessed as S phase cells at 20 uM after 24 hrs by PI staining-based flow cytometric analysis (reference value: 49%); assay type: functional
[16] = system: HL-60; experiment: Cell cycle arrest in human HL60 cells assessed as G2/M phase cells at 15 uM after 24 hrs by PI staining-based flow cytometric analysis (reference value: 3%); assay type: functional
[17] = system: HL-60; experiment: Growth inhibition of human HL60 cells at 50 uM after 48 hrs by MTT assay; assay type: functional; settings: HL-60, 48 h, read-out: GI; summary of the method: as §1
[18] = system: HL-60; experiment: Induction of apoptosis in human HL60 cells at 5 uM after 24 hrs by PI-staining based flow cytometric analysis (reference value: 0.7 %); assay type: functional
[19] = system: MIA PaCa-2; experiment: Cytotoxicity against human MIAPaCa2 cells after 48 hrs by MTT assay; assay type: functional, cell-based; settings: MIA PaCa-2, 48 h; summary of the method: as §2
[20] = system: HL-60; experiment: Cell cycle arrest in human HL60 cells assessed as accumulation of G0/G1 phase cells at 15 uM after 24 hrs by PI staining-based flow cytometric analysis (reference value: 48%); assay type: functional
[21] = system: PC-3; experiment: Growth inhibition of human PC3 cells at 50 uM after 48 hrs by MTT assay; assay type: functional; settings: PC-3, 48 h, read-out: GI; summary of the method: as §1
[22] = system: Caco-2; experiment: Growth inhibition of human Caco2 cells at 50 uM after 48 hrs by MTT assay; assay type: functional; settings: Caco-2, 48 h, read-out: GI; summary of the method: as §1
[23] = system: HL-60; experiment: Cytotoxicity against human HL60 cells after 48 hrs by MTT assay; assay type: functional, cell-based; settings: HL-60, 48 h; summary of the method: as §2
[24] = system: HL-60; experiment: Cell cycle arrest in human HL60 cells assessed as S phase cells at 10 uM after 24 hrs by PI staining-based flow cytometric analysis (reference value: 49%); assay type: functional
[25] = system: HL-60; experiment: Cytotoxicity against human HL60 cells after 24 hrs by MTT assay; assay type: functional, cell-based; settings: HL-60, 24 h
Summary of the method: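 HL-60 cells exposed 24 h to a range of concentrations, then MTT reduction measured. Untreated control OD taken as 100% viability; IC50 derived from the curve. Mean ± SD, n = 8 wells, three independent experiments.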

[26] = system: ASPC1; experiment: Growth inhibition of human AsPC1 cells at 30 uM after 48 hrs by MTT assay; assay type: functional, cell-based; summary of the method: as §1
[27] = system: HL-60; experiment: Cell cycle arrest in human HL60 cells assessed as S phase cells at 5 uM after 24 hrs by PI staining-based flow cytometric analysis (reference value: 49%); assay type: functional
[28] = system: MCF7; experiment: Growth inhibition of human MCF7 cells at 30 uM after 48 hrs by MTT assay; assay type: functional, cell-based; summary of the method: as §1
[29] = system: MCF7; experiment: Growth inhibition of human MCF7 cells at 50 uM after 48 hrs by MTT assay; assay type: functional; settings: MCF7, 48 h, read-out: GI; summary of the method: as §1
[30] = system: HL-60; experiment: Cell cycle arrest in human HL60 cells assessed as decrease in S phase cells after 24 hrs by PI staining-based flow cytometric analysis; assay type: functional
[31] = system: HL-60; experiment: Induction of apoptosis in human HL60 cells at 20 uM after 24 hrs by PI-staining based flow cytometric analysis (reference value: 0.7 %); assay type: functional
[32] = system: HL-60; experiment: Induction of apoptosis in human HL60 cells assessed as accumulation of sub-G0/G1 phase cells after 24 hrs by PI-staining based flow cytometric analysis; assay type: functional, cell-based
[33] = system: MDA-MB-435; experiment: Growth inhibition of human MDA-MB-435 cells at 30 uM after 48 hrs by MTT assay; assay type: functional, cell-based; summary of the method: as §1
[34] = system: HL-60; experiment: Induction of apoptosis in human HL60 cells at 15 uM after 24 hrs by PI-staining based flow cytometric analysis (reference value: 0.7 %); assay type: functional
[35] = system: HL-60; experiment: Cell cycle arrest in human HL60 cells assessed as S phase cells at 15 uM after 24 hrs by PI staining-based flow cytometric analysis (reference value: 49%); assay type: functional
[36] = system: HL-60; experiment: Induction of mitochondrial membrane potential loss in human HL60 cells at 20 uM after 24 hrs by rhodamine-123 staining method (reference value: 7%); assay type: functional; summary of the method: as §3

Structure (SMILES)	growth inhibition (GI) [1]	Activity [2]	growth inhibition (GI) [3]	IC50 [4]	Activity [5]	growth inhibition (GI) [6]	Activity [7]	inhibition of growth at 50 µM [8]	Activity [9]	Activity [10]	Activity [11]	inhibition of growth at 50 µM [12]	Activity [13]	inhibition of growth at 50 µM [14]	Activity [15]	Activity [16]	inhibition of growth at 50 µM [17]	Activity [18]	IC50 [19]	Activity [20]	further results
CC1(C)CCc2cc(C(=O)/C=C/c3ccc([N+](=O)[O-])cc3)c3c(c2O1)CCC(C)(C)O3	Active	52%	Active	28 µM	Dose-dependent effect	Active	44%	74%	59%	Dose-dependent effect	52%	27%	Dose-dependent effect	78%	37%	4%	91%	3%	45 µM	53%	inhibition of growth at 50 µM [21]: 61%; inhibition of growth at 50 µM [22]: 73%; IC50 [23]: 15 µM; Activity [24]: 44%; IC50 [25]: 23 µM; growth inhibition (GI) [26]: Active; Activity [27]: 47%; growth inhibition (GI) [28]: Active; inhibition of growth at 50 µM [29]: 52%; Activity [30]: Dose-dependent effect; Activity [31]: 32%; Activity [32]: Dose-dependent effect; growth inhibition (GI) [33]: Active; Activity [34]: 14%; Activity [35]: 43%; Activity [36]: 56%
CC1(C)CCc2cc(C(=O)/C=C/c3cccc([N+](=O)[O-])c3)c3c(c2O1)CCC(C)(C)O3	Active	54%	Active	16 µM	Dose-dependent effect	Active	46%	80%	86%	Dose-dependent effect	44%	48%	Dose-dependent effect	88%	11%	4%	92%	3%	18 µM	71%	inhibition of growth at 50 µM [21]: 72%; inhibition of growth at 50 µM [22]: 93%; IC50 [23]: 11 µM; Activity [24]: 42%; IC50 [25]: 25 µM; growth inhibition (GI) [26]: Active; Activity [27]: 48%; growth inhibition (GI) [28]: Active; inhibition of growth at 50 µM [29]: 89%; Activity [30]: Dose-dependent effect; Activity [31]: 58%; Activity [32]: Dose-dependent effect; growth inhibition (GI) [33]: Active; Activity [34]: 30%; Activity [35]: 25%; Activity [36]: 48%
